# Source: PubChem BioAssay (several laboratories)
# Rows were chosen to be rich in hits. Some 1.3% of all compounds tested hit in one or more screens of this group.
# GSK3 alpha inh – inhibitors of human GSK-3 alpha kinase. actives 0.1% (n = 320,000). inhibition, % at 10 µM. AID 2650. P49840. ADP-Glo luminescence, 60 min;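 active means more than half of replicates show inhibition above 20%; inconclusive means some but at most half of replicates above 20% inhibition; inactive means no replicate shows inhibition above 20%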;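 further: GST-tagged GSK-3 alpha with peptide substrate and 25 µM ATP; 0% = DMSO neutral wells and 100% = GW8510 positive control wells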
# H9c2 TAG inh – reduces triacylglycerol accumulation in H9c2 cells | inhibition, % at 12.5 µM | Nile Red lipid (TAG) fluorescence; cells loaded with 200 µM oleic acid | actives 0.66% (n = 230,000);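 active means pattern-corrected inhibition of lipid staining of at least 50% with the nuclear-stain viability signal not falling by more than 50%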;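 further: 0% = DMSO wells and 100% = triacsin C control wells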
# STK33 kinase inh – blocks human STK33 kinase activity | purified STK33, MBP phosphorylation, ADP-Glo luminescence | inhibition, % at 10 µM | Q9BYT3 | actives 0.073% (n = 320,000) | AID 2661;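 active means inhibition at or above 25%, using the most active replicate where run in duplicate; inactive means inhibition below 25%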
# Target sequence (Q9BYT3 whole entry, looked up): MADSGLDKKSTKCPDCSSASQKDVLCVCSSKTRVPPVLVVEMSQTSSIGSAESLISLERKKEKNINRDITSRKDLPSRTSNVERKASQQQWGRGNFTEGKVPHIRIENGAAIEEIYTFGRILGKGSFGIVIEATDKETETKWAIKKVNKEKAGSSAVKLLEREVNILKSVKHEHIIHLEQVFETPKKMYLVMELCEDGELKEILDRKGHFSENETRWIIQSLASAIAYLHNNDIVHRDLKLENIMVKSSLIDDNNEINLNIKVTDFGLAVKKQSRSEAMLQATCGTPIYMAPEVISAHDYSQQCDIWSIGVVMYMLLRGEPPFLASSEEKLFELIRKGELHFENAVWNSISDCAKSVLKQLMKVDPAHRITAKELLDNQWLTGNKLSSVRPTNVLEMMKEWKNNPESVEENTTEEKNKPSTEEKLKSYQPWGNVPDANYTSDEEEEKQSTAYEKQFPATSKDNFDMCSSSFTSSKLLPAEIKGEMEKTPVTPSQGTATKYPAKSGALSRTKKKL
# LANA-H2B inh – blocks KSHV LANA binding to histone H2A/H2B. Q9QR71. cell-free LANA-H2A/H2B peptide, fluorescence polarization. inhibition, % (concentration not given with the values). actives 0.6% (n = 320,000). AID 2629; in the data active means inhibition mostly above about 10%, no sharp cut-off; inactive means mostly below about 6.7%
# Lipid droplet – modulators of hepatic lipid droplet formation. AML12 mouse hepatocytes, oleate lipid droplets, BODIPY imaging. inhibition, % at 6.5 µM. actives 0.4% (n = 240,000). AID 1656;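 active means lipid droplet intensity inhibited by at least 50%, with more than 500 cells counted; inconclusive means wells with under 300 cells, treated as cytotoxic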
#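 Material – AML12 mouse liver cells · Also added – oleate loading, 100 µM · Compound dosing – 6.5 µM single-point dosing · Times – overnight treatment with compound plus oleate · Measured by – fluorescence imaging, 20x objective, two fields per well · Read-out – percent inhibition of filter-corrected integrated lipid droplet intensity per well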
# GSK3beta inhib – inhibitors of human GSK3beta kinase. P49841. GST-GSK3beta kinase, ADP-Glo luminescence, 60 min; stronger effect = lower value. activity score (negative = inhibition), % at 10 µM. actives 0.038% (n = 300,000);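 active means more than half of replicate wells score below -50%, meaning over 50% inhibition versus plate controls; inconclusive means some replicates but at most half score below -50%; inactive means no replicate scores below -50%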;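 further: 0% = median DMSO wells and -100% = median GW8510 positive control wells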
#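 Test system: GST-tagged human GSK3beta kinase, cell-free; evaluation: activity score scaled between in-plate DMSO and GW8510 controls; measured by: ADP-Glo luminescence; incubation: 60 min reaction, RT; benchmarks: DMSO and 20 µM GW8510; reagent: peptide substrate plus 25 µM ATP (final); medium: Tris/MgCl2 kinase buffer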
# TAG conf – triacylglycerol accumulation inhibition, confirmation. shares compounds with H9c2 TAG inh. H9c2 lipid accumulation, Nile Red fluorescence; cells loaded with 200 µM oleic acid. inhibition, % at 12.5 µM. actives 71% (n = 990). AID 651629;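 active means mean inhibition across replicates of 40% or more; inactive means mean inhibition below 40%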;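 further: plate controls were DMSO only wells for no effect and Triacsin C treated wells for full effect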
# Numbers without * were called inactive; ? = inconclusive; . = no result given.
SMILES,GSK3 alpha inh,H9c2 TAG inh,STK33 kinase inh,LANA-H2B inh,Lipid droplet,GSK3beta inhib,TAG conf
COC(=O)Nc1nc2ccc(SC(C)C)cc2[nH]1,0,52*,0,-1,.,.,61*
C=CC[C@@H](CC(=O)N[C@H](CO)Cc1ccccc1)C(=O)N[C@H](COC(=O)[C@@H](CC=C)Cc1ccc(F)cc1)C(C)(C)C,-2,95*,0,-3,.,.,38
Cc1ccc(CN(C)C(=O)CN2C(=O)NC3(CCCc4ccccc43)C2=O)c(C)c1 (centres undefined),-5,51*,-1,-3,.,.,40*
O=C(Nc1ccccc1)c1sc(N2CCOCC2)nc1-c1ccccc1,-1,.,5,3,2,-3,.
COc1cc(C(CCN2CCCCC2)c2c(OC)cc(OC)c3c(-c4ccccc4)cc(=O)oc23)cc(OC)c1OC (centres undefined),-2,58*,1,-3,.,-7,52*
O=C(N/N=C/c1c[nH]c2ccccc12)c1ccc(Br)cc1,-2,2,0,-1,-1,2,.
COCCN(C(=O)CCC(=O)Nc1cc(C)on1)C(C(=O)NC(C)(C)C)c1ccc(OC)cc1 (centres undefined),0,.,0,-7,20,-1,.
Clc1ccc(-c2csc(NNC3=NCCCCC3)n2)cc1,-1,148*,0,0,.,2,132*
CCN(CC(=O)Nc1ccc2c(c1)OCCO2)C(=O)C1CCCCC1,-3,-19,-2,-4,.,2,.
Cc1cc(CNC(=O)c2cc(Br)ccc2Cl)nn1C,-1,.,6,11,-16,1,.
CCOC(=O)N1CCN(S(=O)(=O)c2ccc(F)c(C(=O)Nc3cc(C)cc(C)c3)c2)CC1,0,.,0,-5,-10,0,.
COc1ccc(C(=O)N=c2sc3ccccc3n2C)cc1OC,-1,-4,0,-2,2,-1,.
CCOc1cc(/C=N\NC(=O)c2ccc(NC(=O)C(C)(C)C)cc2)ccc1OC(=O)c1cccc(C)c1,-1,64*,-1,-2,.,2,37
COc1ccc(-c2cc(NC=O)c3ncc(-c4ccc(OC)c(OC)c4)n3c2)cc1,.,56*,.,.,.,.,66*
COc1ccc(-n2nc(C(=O)Nc3ccc4c(c3)OCO4)c3c4ccccc4n(C)c3c2=O)cc1,-2,66*,0,-8,42,0,44*
COc1cccc(/C=N/NC(=O)CNC(=O)COc2ccccc2)c1O,-1,51*,0,-4,32,4,1
C=CCC[C@@H](Cc1ccc(F)cc1)C(=O)OC[C@@H](Cc1c[nH]c2ccccc12)NC(=O)[C@H](CC=C)CC(=O)N(CCO)Cc1ccccc1,-1,57*,0,2,.,.,71*
CCN(CC)CCNc1nc(-n2nc(C)cc2C)nc2sc3c(c12)CC(C)(C)OC3,3,55*,-1,0,25,-2,56*
Cc1ccc(-c2nn3c(C)nnc3c3ccccc23)cc1S(=O)(=O)NC(C)c1ccccc1 (centres undefined),-1,50*,-2,-3,.,1,53*
COc1ccc(CCn2nnnc2C(c2ccc(Cl)cc2)N2CCN(C)CC2)cc1OC (centres undefined),0,5,-2,3,.,1,.
CCN1C(=O)[C@H]2[C@@H](c3ccc(-c4cccc(Cl)c4)cc3)N[C@@](Cc3ccccc3)(C(=O)OC)[C@H]2C1=O,-6,51*,2,1,.,3,60*
c1ccc(Cn2c(CNc3nc4ccccc4n3CCN3CCOCC3)nc3ccccc32)cc1,-1,.,-3,5,.,-1,.
O=C(Nc1ccccc1)C(Cl)C(=O)c1ccccc1 (centres undefined),1,.,1,-5,9,0,.
COc1cccc2cc(C(=O)N3CCCc4ccccc43)oc12,-3,-5,0,-1,-18,-2,.
COc1ccc(-c2ccc3[nH]c4c(c3c2)CCN2C(=O)[C@@H]([C@H](C)O)[C@@H](N(C)C(=O)Nc3cc(Cl)cc(Cl)c3)C[C@@H]42)cc1,.,62*,.,.,.,.,63*
SMILES,GSK3 alpha inh,H9c2 TAG inh,STK33 kinase inh,LANA-H2B inh,Lipid droplet,GSK3beta inhib,TAG conf
O=c1cc(N2CCN(c3cccc(Cl)c3)CC2)[nH]c(=O)n1C1CCCCC1,.,69*,1,-6,.,6,58*
Cn1c(=O)c2cc(NC(=O)Cc3ccccc3F)ccc2n1C/C=C/c1ccccc1,.,5,.,.,.,.,.
CCCCOc1ccc(C(=O)N2CC(C)OC(C)C2)cc1 (centres undefined),-2,.,-1,0,0,3,.
Cc1ccc(S(=O)(=O)NC2(C(F)(F)F)NC(=O)N(C)C2=O)cc1 (centres undefined),0,.,-2,-4,2,0,.
COC(=O)[C@@]12CCCCN1[C@H](c1ccc(-c3cccc(Cl)c3)c(OC)c1)[C@@H]1C(=O)N(C)C(=O)[C@@H]12,-4,8,0,0,.,1,.
O=C(Nc1ccc(Cl)cc1)c1csc([C@@H]2C[C@H](O)[C@@H](CO)O2)n1,.,54*,.,.,.,.,0
CC1CC1c1ccc(/C=C(\C#N)C(=O)Nc2ccccc2Cl)o1 (centres undefined),-1,.,0,1,8,4,.
CCN(CC)c1ccc(/C=C2\CCC(/C=C(/C#N)C(=O)Nc3ccccc3F)=C2N2CCOCC2)cc1,.,91*,.,.,.,.,65*
CC1CCCCN1CCNC(=O)c1ccc2c(c1)N(Cc1cccc(Cl)c1)C(=O)c1ccccc1S2(=O)=O (centres undefined),.,28,.,.,.,.,.
CN(C)c1ccc(NC(=O)CSc2nc3ccccc3c(=O)n2C2CCCCC2)cc1,-1,55*,-1,4,.,3,49*
O=c1cc(N2CCN(c3ccccc3)CC2)[nH]c(=O)n1C1CCCCC1,-1,63*,1,-6,.,1,30
O=C1C(Cl)=C(NCc2ccco2)C(=O)c2ccccc21,.,65*,.,.,.,.,46*
O=C(c1ccccc1Cc1ccccc1)N1CCN(S(=O)(=O)c2ccccc2F)CC1,0,-12,-1,1,.,.,.
CC(=O)Nc1ccc(Oc2nc(-c3ccccn3)nc3ccccc23)cc1,-2,64*,-2,4,8,6,3
COc1ccc(-c2oc3cccnc3c2C#CC2(O)CCCCC2)cc1,0,-13,1,2,.,-3,.
COC(=O)C1=C(C)NC(=O)NC1c1ccccc1 (centres undefined),-1,.,-2,0,0,1,.
COc1ccc(CCNc2nnc(Sc3nnnn3-c3ccccc3)s2)cc1OC,0,97*,0,2,?,0,76*
COc1ccccc1N1CCN(CC(=O)Nc2cc(C)nn2-c2nc(C)cc(C)n2)CC1,.,55*,.,.,.,.,56*
